Activity calls are given as the source filed them. No cut-off for these calls is given here.
Assays:
Trypanosoma cruzi [1] = assay: (§1) Antitrypanosomal activity against Trypanosoma cruzi Arequipa trypomastigotes infected in BALB/c mouse assessed as reduction in parasitemia level in lung measured during acute phase (days 0 to 40 post infection) at 100 mg/kg, po dosed on alternating days (7 to 15 days post infection) by PCR analysis; type: functional, organism-based
Trypanosoma cruzi [2] = assay: as §1, with “bone marrow” for “lung”; type: functional, organism-based
Trypanosoma cruzi [3] = assay: Antitrypanosomal activity against Trypanosoma cruzi SN3 epimastigote forms incubated for 72 hrs by hemocytometry; type: functional, organism-based; conditions: SN3, 72 h
In short: (§2)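 Epimastigotes grown in MTL medium with 10% inactivated FBS at 28 °C. Compounds were dissolved in DMSO (0.01% v/v) and added at 0.1–100 µM for 72 h. Parasites were counted in a Neubauer chamber. IC50 (50% growth inhibition) was derived by linear regression of Kc values. Values are averages of four determinations.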

Trypanosoma cruzi [4] = assay: Antitrypanosomal activity against Trypanosoma cruzi Arequipa trypomastigotes infected in BALB/c mouse assessed as reduction in splenomegaly by measuring weight percent of spleens […] at 50 mg/kg, po dosed on alternating days (7 to 15 days post infection) by PCR analysis (reference value: 1.603%); type: functional; set-up: scale not given: the % may be the effect or the level left
Trypanosoma cruzi [5] = assay: as §1, with “level in heart measured during” for “level in lung measured during”, “infection) at 50 to 100 mg/kg,” for “infection) at 100 mg/kg,”; type: functional, organism-based; conditions: dose 50-100 mg/kg
Trypanosoma cruzi [6] = assay: Antitrypanosomal activity against Trypanosoma cruzi Arequipa trypomastigote froms infected in mouse blood incubated for 24 hrs by Neubauer chamber based assay; type: functional, organism-based
In short: (§3)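 Mouse blood taken at peak parasitemia (day 7) was diluted with uninfected blood to 4×10^6 trypomastigotes/mL, then 1:2 in RPMI 1640. Drugs from DMSO stocks were added at 1, 10, 25, 50 and 100 µM and incubated 24 h at 4–8 °C. Parasites were counted in a Neubauer chamber in triplicate. IC50 was calculated versus control.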

Trypanosoma cruzi [7] = assay: Antitrypanosomal activity against Trypanosoma cruzi Arequipa trypomastigotes infected in BALB/c mouse assessed as reduction in parasitemia level in brain measured during acute phase (days 0 to 40 post infection) at 100 mg/kg, po dosed on alternating days (7 to 15 days post infection) by PCR analysis; type: functional, organism-based
Trypanosoma cruzi [8] = assay: Antitrypanosomal activity against Trypanosoma cruzi Arequipa trypomastigotes infected in BALB/c mouse assessed as reduction in parasitemia level in heart measured during acute phase (days 0 to 40 post infection) at 100 mg/kg, po dosed on alternating days (7 to 15 days post infection) by PCR analysis; type: functional, organism-based
Trypanosoma cruzi [9] = assay: Antitrypanosomal activity against Trypanosoma cruzi Tulahuen epimastigote forms incubated for 72 hrs by hemocytometry; type: functional, organism-based; in short: as §2
Trypanosoma cruzi [10] = assay: Antitrypanosomal activity against Trypanosoma cruzi infected in African green monkey Vero cells assessed as reduction in infection rate measured up to 10 days by Giemsa staining based hemocytometry; type: functional; conditions: time day <=10
In short: (§4)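 Vero cells infected with metacyclic forms (10:1) were exposed to one concentration per compound immediately after infection for 12 h at 37 °C, 5% CO2. After washing, cultures were kept 10 days with fresh medium every 48 h. Every 48 h, % infected cells and amastigotes per infected cell (200 Giemsa-stained cells) and medium trypomastigotes (Neubauer) were scored. Means of three experiments.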

Trypanosoma cruzi [11] = assay: Antitrypanosomal activity against Trypanosoma cruzi Arequipa trypomastigotes infected in BALB/c mouse assessed as reduction in mouse mortality measured during acute phase (days 0 to 40 post infection) at 50 to 100 mg/kg, po dosed on alternating days (7 to 15 days post infection); type: functional, organism-based; conditions: dose 50-100 mg/kg
Trypanosoma cruzi [12] = assay: as §1, with “esophagus” for “lung”; type: functional, organism-based
[13] = biological target: T1, Superoxide dismutase [Cu-Zn] (Homo sapiens, UniProt P00441); assay: Inhibition of human erythrocyte CuZn-SOD at 100 uM by NBT dye based spectrophotometry
In short: (§5)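 Fe-SOD source: Arequipa epimastigote homogenate (STE buffer pH 7.8, sonication, centrifugation, supernatant; protein by Bradford); CuZn-SOD was commercial human erythrocyte enzyme. Activity was measured as NBT reduction by superoxide in 50 mM potassium phosphate pH 7.8, with compounds at 5 concentrations (1–100 µM). A560 was read before and after 10 min under lamp light with stirring. Three rate determinations; Newman–Keuls test.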

Trypanosoma cruzi [14] = assay: as §1, with “muscle” for “lung”; type: functional, organism-based
Trypanosoma cruzi [15] = assay: Antitrypanosomal activity against Trypanosoma cruzi Arequipa trypomastigotes infected in BALB/c mouse assessed as reduction in splenomegaly by measuring weight percent of spleens […] at 100 mg/kg, po dosed on alternating days (7 to 15 days post infection) by PCR analysis (reference value: 1.603%); type: functional
Trypanosoma cruzi [16] = assay: Antitrypanosomal activity against Trypanosoma cruzi Arequipa trypomastigotes infected in BALB/c mouse assessed as parasitemia re-activation level measured during chronic phase ( day 90 post infection) at 100 mg/kg, po dosed on alternating days (7 to 15 days post infection) relative to acute phase infection (reference value: […]%); type: functional
Trypanosoma cruzi [17] = assay: Inhibition of Trypanosoma cruzi Arequipa Fe-SOD at <50 uM by NBT dye based spectrophotometry; conditions: dose microM <50; in short: as §5
Vero = assay: Cytotoxicity in African green monkey Vero cells incubated for 72 hrs; type: cell-based; conditions: Chlorocebus sabaeus
Trypanosoma cruzi [18] = assay: Antitrypanosomal activity against Trypanosoma cruzi SN3 trypomastigote froms infected in mouse blood incubated for 24 hrs by Neubauer chamber based assay; type: functional, organism-based; in short: as §3
Trypanosoma cruzi [19] = assay: Antitrypanosomal activity against Trypanosoma cruzi Arequipa amastigote forms infected in African green monkey Vero cells incubated for 72 hrs by Giemsa staining based micrscopy; type: functional, organism-based
In short: (§6)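 Vero cells (RPMI, 10% inactivated FBS, 37 °C, 5% CO2) were seeded at 1×10^4/well on coverslips and cultured 2 days. They were infected 24 h with metacyclic forms at 10:1. After washing off free parasites, drugs were added at 0.1–100 µM for 72 h. Slides were methanol-fixed and Giemsa-stained; amastigotes were counted in 200 host cells versus untreated. IC50 was calculated.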

[20] = Inhibition of Trypanosoma cruzi Arequipa Fe-SOD by NBT dye based spectrophotometry; in short: as §5
Trypanosoma cruzi [21] = assay: Antitrypanosomal activity against Trypanosoma cruzi SN3 amastigote forms infected in African green monkey Vero cells incubated for 72 hrs by Giemsa staining based micrscopy; type: functional, organism-based; in short: as §6
Trypanosoma cruzi [22] = assay: Antitrypanosomal activity against Trypanosoma cruzi Arequipa trypomastigotes infected in BALB/c mouse assessed as reduction in parasitemia measured during acute phase (days 0 to 40 post infection) at 50 to 100 mg/kg, po dosed on alternating days (7 to 15 days post infection); type: functional, organism-based; conditions: dose 50-100 mg/kg
In short: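 Female BALB/c mice (8–10 weeks, 25–30 g; groups of six) were infected i.p. with 5×10^5 Arequipa blood trypomastigotes. Dosing was oral, 50 or 100 mg/kg/day, on 5 alternating days (days 7–15 pi), alongside untreated and reference-drug groups. Parasitemia was counted in 5 µL mandibular-vein blood by Neubauer chamber through day 40 pi. Data are means ± SD of six mice.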

Trypanosoma cruzi [23] = assay: Antitrypanosomal activity against Trypanosoma cruzi Tulahuen trypomastigote froms infected in mouse blood incubated for 24 hrs by Neubauer chamber based assay; type: functional, organism-based; in short: as §3
Trypanosoma cruzi [24] = assay: as §1, with “adipose tissue” for “lung”; type: functional, organism-based
Trypanosoma cruzi [25] = assay: Antitrypanosomal activity against Trypanosoma cruzi infected in African green monkey Vero cells assessed as reduction in number of trypomastigotes measured up to 10 days by Giemsa staining based hemocytometry; type: functional; conditions: time day <=10; in short: as §4
Trypanosoma cruzi [26] = assay: Antitrypanosomal activity against Trypanosoma cruzi infected in African green monkey Vero cells assessed as reduction in number of amastigotes per infected cell measured up to 10 days by Giemsa staining based hemocytometry; type: functional; conditions: time day <=10; in short: as §4
Trypanosoma cruzi [27] = assay: as §1, with “stomach” for “lung”; type: functional, organism-based
Trypanosoma cruzi [28] = assay: Antitrypanosomal activity against Trypanosoma cruzi Tulahuen amastigote forms infected in African green monkey Vero cells incubated for 72 hrs by Giemsa staining based micrscopy; type: functional, organism-based; in short: as §6
Trypanosoma cruzi [29] = assay: Antitrypanosomal activity against Trypanosoma cruzi Arequipa epimastigote forms incubated for 72 hrs by hemocytometry; type: functional, organism-based; in short: as §2
[30] = Selectivity index, ratio of IC50 for cytotoxicity in African green monkey Vero cells to IC50 for antitrypanosomal activity against Trypanosoma cruzi […] epimastigote forms
[31] = Selectivity index, ratio of IC50 for cytotoxicity in African green monkey Vero cells to IC50 for antitrypanosomal activity against Trypanosoma cruzi […] amastigote forms; type: toxicity, cell-based; conditions: read-out: Ratio IC50
[32] = biological target: T1, Superoxide dismutase [Cu-Zn]; assay: Inhibition of human erythrocyte CuZn-SOD by NBT dye based spectrophotometry; in short: as §5
Trypanosoma cruzi [33] = assay: Inhibition of Trypanosoma cruzi Arequipa Fe-SOD at 50 uM by NBT dye based spectrophotometry; in short: as §5
[34] = biological target: T1, Superoxide dismutase [Cu-Zn]; assay: Inhibition of human erythrocyte CuZn-SOD at 50 uM by NBT dye based spectrophotometry; in short: as §5

T1 sequence (P00441 whole entry): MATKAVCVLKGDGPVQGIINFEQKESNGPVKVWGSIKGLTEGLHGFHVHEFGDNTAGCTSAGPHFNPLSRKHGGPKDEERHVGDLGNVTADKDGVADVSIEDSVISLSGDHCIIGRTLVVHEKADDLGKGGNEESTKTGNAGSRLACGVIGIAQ

| SMILES | Activity (Trypanosoma cruzi [1]) | Activity (Trypanosoma cruzi [2]) | IC50 (Trypanosoma cruzi [3]) | Activity (Trypanosoma cruzi [4]) | Activity (Trypanosoma cruzi [5]) | IC50 (Trypanosoma cruzi [6]) | Activity (Trypanosoma cruzi [7]) | Activity (Trypanosoma cruzi [8]) | IC50 (Trypanosoma cruzi [9]) | inhibition (INH) (Trypanosoma cruzi [10]) | Activity (Trypanosoma cruzi [11]) | Activity (Trypanosoma cruzi [12]) | Activity (Trypanosoma cruzi [14]) | IC50 (Vero) | IC50 (Trypanosoma cruzi [18]) | IC50 (Trypanosoma cruzi [19]) | IC50 (Trypanosoma cruzi [21]) | IC50 (Trypanosoma cruzi [23]) | IC50 (Trypanosoma cruzi [28]) | IC50 (Trypanosoma cruzi [29]) | other results |
| --- | --- | --- | --- | --- | --- | --- | --- | --- | --- | --- | --- | --- | --- | --- | --- | --- | --- | --- | --- | --- | --- |
| O=C(CCN1CCN(c2ccc([N+](=O)[O-])cc2C(F)(F)F)CC1)c1csc2ccccc12 | Active | Active | 179 µM | 1.171% | Active | 20.3 µM | Active | Active | 50.3 µM | 76% | Active | Active | Active | 2850 µM | 33 µM | 10.8 µM | 72.9 µM | 2.5 µM | 22.8 µM | 26 µM | inhibition [13]: inactive; Spleen weight percent (Trypanosoma cruzi [15]): 0.892%; Activity (Trypanosoma cruzi [16]): 0%; inhibition (Trypanosoma cruzi [17]): 100%; IC50 [20]: 71.1 µM; Activity (Trypanosoma cruzi [22]): Active; Activity (Trypanosoma cruzi [24]): Active; inhibition (INH) (Trypanosoma cruzi [25]): 64%; inhibition (INH) (Trypanosoma cruzi [26]): 74%; Activity (Trypanosoma cruzi [27]): Active |
| O=C(CCN1CCN(c2cccc(C(F)(F)F)c2)CC1)c1ccsc1 | – | – | 12.8 µM | – | – | 26.8 µM | – | – | 28 µM | – | – | – | – | 4.8 µM | 4.6 µM | 18.6 µM | 5.7 µM | 22.3 µM | 20.2 µM | 28 µM | selectivity ratio [30]: 1; selectivity ratio [31]: 1 |
| O=C(CCN1CCN(c2ccc([N+](=O)[O-])cc2)CC1)c1csc2ccccc12 | Active | Active | 41.4 µM | 1.174% | Active | 35.9 µM | Active | Active | 35.5 µM | 59% | Active | Active | Active | 1710 µM | 18.6 µM | 11.7 µM | 20.7 µM | 0.5 µM | 19.8 µM | 77.7 µM | Spleen weight percent (Trypanosoma cruzi [15]): 0.729%; Activity (Trypanosoma cruzi [16]): 0%; IC50 [20]: 7.8 µM; IC50 [32]: 46.6 µM; Activity (Trypanosoma cruzi [22]): Active; Activity (Trypanosoma cruzi [24]): Active; inhibition (INH) (Trypanosoma cruzi [25]): 59%; inhibition (INH) (Trypanosoma cruzi [26]): 45%; inhibition (Trypanosoma cruzi [33]): 100%; inhibition [34]: 100%; Activity (Trypanosoma cruzi [27]): Active |
